Compounds with a hit are over-represented: about 3% of the library has one in this group of screens.
PfHsp90 set2 = inhibits growth of yeast expressing Plasmodium falciparum Hsp90; S. cerevisiae expressing PfHsp90, BacTiter-Glo ATP, 48 h; yeast lacking PDR1 and PDR3 efflux regulators; inhibition, % at 9.4 µM; 310,000 compounds, 0.32% hits;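 active means every replicate shows inhibition above about 80%, whatever the replicate mean, limit read from the data; inconclusive means mean inhibition reaches the set limit but some replicate falls short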
PvdQ inh = P. aeruginosa PvdQ acylase inhibition; purified PvdQ acylase, fluorescence plate reader; inhibition, % at 10 µM; 340,000 compounds, 0.063% hits; AID 488965; in the data active means inhibition above about 30%, passing the limit was not always enough; inconclusive means no clear call, values can overlap the other calls
T cruzi inh = blocks replication of Trypanosoma cruzi. inhibition, % (no concentration beside the values). T. cruzi beta-gal in NIH3T3, luminescence, 90 h. 300,000 compounds, 1.4% hits;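 active means mean inhibition across valid replicates above about 55%, limit read from the data; inconclusive means mean below that limit but half or more replicates reach it; inactive means mean below it, under half of replicates reach it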;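 further: signal also drops with host cell toxicity which is not excluded here; higher percent means less beta-gal luminescence so fewer parasites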
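System: NIH/3T3 fibroblasts plus reporter T. cruzi. Medium: DMEM plus 2% FBS. Probe or stimulus: 5000 reporter trypomastigotes per well. Compound: single 50 nL compound addition per well in DMSO. Incubation: co-culture of at least 90 h after 3 h attachment. Detection: GalScreen β-gal luminescence, detergent lysis, 60 min. Evaluation: parasite load inhibition, %.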
N-glyco inh = blocks N-linked glycosylation in D54 reporter cells; D54 ERlucT glycosylation luciferase reporter, 24 h; percent of 100 nM tunicamycin response; AID 588692; reporter increase, % at 12.5 µM; 360,000 compounds, 0.23% hits;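 active means mean luciferase reporter signal, scaled so untreated is 0 and the glycosylation-blocking control 100, at or above a set limit in every replicate; inconclusive means mean reaches the limit but not every replicate does; inactive means mean below the limit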;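 further: luciferase carries N-glycosylation sites so blocking glycosylation raises the light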
CaV13 ICDI inh = Disruptors of the CACNA1D IQ motif to Ca2+-dependent inactivation inhibitor domain association, primary screening, Förster resonance energy transfer in intact living …. HEK cells, CFP/YFP FRET ICDI-IQ, plate reader, 10 min; percent FRET-ratio fall versus neutral wells. inhibition, % at 12.3 µM. 340,000 compounds, 0.098% hits;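 active means mean replicate inhibition of at least 30% and at least 1% of replicates passing that level; inconclusive means only one of the two criteria is met; inactive means neither criterion is met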
HSF1 activator = increases HSF-1 driven luciferase reporter signal | 300,000 compounds, 1.7% hits | NIH3T3-HGL HSF-1 luciferase reporter, MG132, 8 h; 100% = twice DMSO control signal | activation, % at 9 µM;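 active means mean replicate activation of at least 50% with a set share of replicates each reaching 50%; inconclusive means only one of those two conditions met; inactive means mean below 50% and too few replicates reaching it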
Of the large screens only hits and unclear results are named; the others gave an inactive call.

COc1ccc(CN(C)Cc2c(O)ccc3ccccc23)cc1	HSF1 activator 219
CCOC(=O)CC(=O)CSc1nc(-c2cccnc2)ccc1C#N	none
CC(CNC(=O)CN1C(=O)NC2(CCOc3ccccc32)C1=O)c1ccccc1 (stereo not given)	none (no result: T cruzi inh, HSF1 activator)
O=C1NC(c2ccc(Br)cc2)c2c(-c3ccccc3)n[nH]c21 (stereo not given)	none (no result: PfHsp90 set2, PvdQ inh, T cruzi inh, N-glyco inh, HSF1 activator)
CC(=O)CSc1nc2c(c(=O)[nH]c(=O)n2C)n1Cc1cccc(Br)c1	HSF1 activator 58
Cc1nn(Cc2ccc(F)cc2)c(Cl)c1/C=N/NC(=O)c1ccccc1	T cruzi inh 66 (no result: PfHsp90 set2)
O=C(Nc1ccc(O)cc1)c1ccc(NC(=O)c2cccs2)cc1	HSF1 activator 65
COc1ccc(N2CCN(C(=O)CCCOc3cc(=O)n(C)c4ccccc34)CC2)cc1	none
O=[N+]([O-])c1ccc(Cl)c(CN2CCN(c3ncc(Cc4ccccc4)cn3)CC2)c1	none (no result: PfHsp90 set2, PvdQ inh, T cruzi inh, N-glyco inh, HSF1 activator)
Cc1ccc2cc3cc(C(=O)NCCC(C)C)oc3nc2c1	none (no result: CaV13 ICDI inh)
COc1ccccc1NC(=S)N/N=C/c1ccc(O)cc1	HSF1 activator 81
CCCCn1nnnc1C(c1ccc(OC)cc1)N1CCN(C/C=C/c2ccccc2)CC1 (stereo not given)	none (no result: PfHsp90 set2, PvdQ inh, T cruzi inh, CaV13 ICDI inh, HSF1 activator)
Cc1nn(-c2ccccc2)c(C)c1/C=N/NC(=O)CSc1nnc(SCc2ccccc2Cl)s1	HSF1 activator 68
Cc1cc(C)c(NC(=O)C2c3ccccc3Oc3ccccc32)c(C)c1	none
O=c1[nH]c(SCc2ccc(Cl)cc2)nc2ccsc12	HSF1 activator 127 (no result: PfHsp90 set2, PvdQ inh, N-glyco inh)
Cc1ccc(C)c(NC(=O)C2CC(O)CN2C(=O)Oc2ccccc2)c1 (stereo not given)	HSF1 activator 67
CCN1CCN(c2nc(-c3ccccc3)nc3ccccc23)CC1	none
Cc1nc2ncccn2c1-c1csc(Nc2ccccc2)n1	none
CC1=NOC(=O)/C1=C\c1ccc(-c2ccc(Br)cc2)o1	PfHsp90 set2 105
CC1=CC(C)(C)N2C(=O)C3(C(C#N)=C(N)Oc4cc(C)oc(=O)c43)c3cc(C)cc1c32 (stereo not given)	T cruzi inh 55 (no result: PfHsp90 set2)
O=C(CCl)N(C/C=C/c1ccccc1)c1ccc2c(c1)OCCO2	T cruzi inh 93
CCCC1CCC(c2ccc(/C(N)=N/O)cc2)CC1 (stereo not given)	PfHsp90 set2 91
Cc1ccc(S(=O)(=O)NCC(=O)N(CC(=O)NCC2CCCO2)Cc2ccc(Cl)cc2)cc1 (stereo not given)	HSF1 activator 52
N#CC1=C(N)OC2=C(C(=O)CC(c3ccccc3)C2)C1c1cccnc1 (stereo not given)	T cruzi inh 55
CC(=O)N1CCc2c(sc(NC(=O)Cc3ccc(F)cc3)c2C#N)C1	none
C=CCNc1ccc2c(c1)OC[C@H](CC(C)C)NS2(=O)=O	none (no result: PfHsp90 set2, PvdQ inh, T cruzi inh, N-glyco inh, HSF1 activator)
Cc1cccc(N(C(=O)c2ccc(CN3CCOCC3)o2)C(C(=O)NC(C)(C)C)c2ccc(F)cc2)c1 (stereo not given)	HSF1 activator 64.0 (no result: CaV13 ICDI inh)
CC1=C(C(=O)Nc2ccccc2)C(c2ccc(C)cc2)N=C(Nc2nc3ccccc3o2)N1 (stereo not given)	T cruzi inh 57, HSF1 activator 62
O=C(NN=Cc1ccc([N+](=O)[O-])cc1)c1ccncc1	none (no result: T cruzi inh, HSF1 activator)
CCCCCCC(=O)N(O)C1CC(=O)N(Cc2ccccc2)C1=O (stereo not given)	N-glyco inh 49 (no result: T cruzi inh, HSF1 activator)
OCC1(Cc2ccc(Cl)cc2)CCN(Cc2ccc(Oc3ncccn3)cc2)CC1	T cruzi inh 59
Oc1cccc2cc(Nc3ccccc3)cnc12	none (no result: PfHsp90 set2, PvdQ inh, T cruzi inh, HSF1 activator)
Cc1[nH]nc2c1C(c1cccc(C(F)(F)F)c1)N(Cc1ccccc1)C2=O (stereo not given)	none (no result: PfHsp90 set2, PvdQ inh, T cruzi inh, N-glyco inh, HSF1 activator)
CCCc1nc2c3ccccc3ccn2c1Cc1ccccc1	none (no result: PfHsp90 set2, PvdQ inh, T cruzi inh, HSF1 activator)
COC(=O)C1=CN(c2ccc(N3CCOCC3)cc2)C(N)=C(C#N)C1c1ccc(-c2ccccc2)cc1 (stereo not given)	none (no result: PfHsp90 set2, PvdQ inh, T cruzi inh, N-glyco inh, HSF1 activator)
CCOC(=O)N1CCC(n2c(SCC(=O)NCc3ccccc3)nc3ccccc3c2=O)CC1	none
COc1cc(NC(=O)CC(C)C)ccc1NC(=O)c1ccco1	HSF1 activator 54
O=C(NNc1c(Cl)cccc1Cl)C1CCC1	HSF1 activator 53
